Assay [1] deals with T1, 5-hydroxytryptamine receptor 7 (Homo sapiens, UniProt P34969). Description: Binding affinity to recombinant human 5HT7 receptor expressed in CHO cells by competitive binding assay. Type of assay: cell-based. Put shortly:
(§1)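 Cell-based functional assay on human recombinant receptors expressed in CHO cells. Test compound inhibition of the control specific agonist response was measured over a concentration range. Concentration-response curves were built from mean replicate values and fitted with the Hill equation by non-linear regression to give IC50, reported as KB.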

The target of assay [2] is 5-hydroxytryptamine receptor 7 (Rattus norvegicus) (UniProt P32305). Nature of the assay: Binding affinity to 5HT7 receptor in Sprague-Dawley rat hippocampus at 1 uCi/ml after 20 mins by semi-quantitative autoradiography in presence of 10 to 100 nM of 5HT7 receptor antagonist SB269970. The assay is classed as tissue-based. To be noted: tested as the 18F-labelled form. Put shortly: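 Coronal rat brain sections (30 µm, cut through hippocampus and cerebellum, stored at -80 °C) brought to ambient temperature, incubated 20 min in Tris phosphate-buffered saline (138 mM NaCl, 2.7 mM KCl, pH 7.6) with 37 kBq/ml [18F]radiotracer, alone or with SB269970 (10 nM, 100 nM or 1 µM). Rinsed 90 s in cold buffer (4 °C), then 90 s in cold water, dried, and exposed to a phosphor imaging plate for 60 min. Hippocampal binding read semi-quantitatively, in triplicate.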

In assay [3] the target is T2, 5-hydroxytryptamine receptor 1A (Homo sapiens) (UniProt P08908).
T2 sequence (whole entry): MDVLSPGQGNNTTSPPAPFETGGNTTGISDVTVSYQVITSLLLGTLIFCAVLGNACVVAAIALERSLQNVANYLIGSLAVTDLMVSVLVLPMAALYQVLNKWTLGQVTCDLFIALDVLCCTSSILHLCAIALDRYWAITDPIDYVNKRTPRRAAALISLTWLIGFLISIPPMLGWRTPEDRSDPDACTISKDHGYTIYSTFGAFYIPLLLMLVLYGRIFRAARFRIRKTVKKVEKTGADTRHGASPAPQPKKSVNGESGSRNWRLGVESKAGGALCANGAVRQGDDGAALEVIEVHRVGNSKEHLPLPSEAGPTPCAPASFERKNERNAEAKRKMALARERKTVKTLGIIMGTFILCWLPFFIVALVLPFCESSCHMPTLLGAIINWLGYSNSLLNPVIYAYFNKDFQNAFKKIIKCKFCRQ
Nature of the assay: Binding affinity to recombinant human 5HT1A receptor expressed in CHO cells by competitive binding assay. The assay is classed as cell-based. Put shortly:
as §1

Assay [4] concerns the target 5-hydroxytryptamine receptor 6 (Homo sapiens) (UniProt P50406). Description: Binding affinity to recombinant human 5HT6 receptor expressed in CHO cells by competitive binding assay. The assay is classed as cell-based. Put shortly: as §1
The target in assay [5] is T1, 5-hydroxytryptamine receptor 7. Nature of the assay: Binding affinity to 5HT7 receptor.

Activity calls are given as the source filed them. The rule behind the calls is not given here.

The results in this text go back to ChEMBL document CHEMBL1806494, “Synthesis and biological evaluation of potential 5-HT(7) receptor PET radiotracers” (Eur J Med Chem, 2011).

5-hydroxytryptamine receptor 7 (Rattus norvegicus), sequence (P32305 whole entry): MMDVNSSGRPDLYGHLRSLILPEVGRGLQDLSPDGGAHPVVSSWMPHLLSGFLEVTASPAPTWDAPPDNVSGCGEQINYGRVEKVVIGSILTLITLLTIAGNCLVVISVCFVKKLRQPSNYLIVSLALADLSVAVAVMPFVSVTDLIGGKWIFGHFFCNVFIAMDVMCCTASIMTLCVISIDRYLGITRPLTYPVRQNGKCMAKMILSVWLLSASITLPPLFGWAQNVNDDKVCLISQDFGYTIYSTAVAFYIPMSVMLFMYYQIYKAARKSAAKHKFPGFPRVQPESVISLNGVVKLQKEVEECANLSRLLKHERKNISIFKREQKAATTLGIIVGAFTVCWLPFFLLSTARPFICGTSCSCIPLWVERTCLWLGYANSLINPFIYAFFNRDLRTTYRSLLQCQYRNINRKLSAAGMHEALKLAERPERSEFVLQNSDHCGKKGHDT
5-hydroxytryptamine receptor 6 (Homo sapiens), sequence (P50406 whole entry): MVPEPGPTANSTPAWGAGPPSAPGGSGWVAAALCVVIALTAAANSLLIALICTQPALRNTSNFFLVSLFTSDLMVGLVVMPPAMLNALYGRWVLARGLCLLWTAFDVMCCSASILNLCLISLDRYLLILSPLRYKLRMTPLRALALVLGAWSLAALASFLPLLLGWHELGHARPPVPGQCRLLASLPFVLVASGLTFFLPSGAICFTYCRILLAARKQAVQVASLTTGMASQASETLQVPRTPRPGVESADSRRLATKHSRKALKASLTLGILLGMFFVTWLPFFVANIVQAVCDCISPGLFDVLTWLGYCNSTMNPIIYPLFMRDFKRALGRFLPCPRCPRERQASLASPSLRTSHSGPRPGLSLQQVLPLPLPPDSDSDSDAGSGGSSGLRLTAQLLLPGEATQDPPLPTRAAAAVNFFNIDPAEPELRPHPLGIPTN
T1 sequence (P34969 whole entry): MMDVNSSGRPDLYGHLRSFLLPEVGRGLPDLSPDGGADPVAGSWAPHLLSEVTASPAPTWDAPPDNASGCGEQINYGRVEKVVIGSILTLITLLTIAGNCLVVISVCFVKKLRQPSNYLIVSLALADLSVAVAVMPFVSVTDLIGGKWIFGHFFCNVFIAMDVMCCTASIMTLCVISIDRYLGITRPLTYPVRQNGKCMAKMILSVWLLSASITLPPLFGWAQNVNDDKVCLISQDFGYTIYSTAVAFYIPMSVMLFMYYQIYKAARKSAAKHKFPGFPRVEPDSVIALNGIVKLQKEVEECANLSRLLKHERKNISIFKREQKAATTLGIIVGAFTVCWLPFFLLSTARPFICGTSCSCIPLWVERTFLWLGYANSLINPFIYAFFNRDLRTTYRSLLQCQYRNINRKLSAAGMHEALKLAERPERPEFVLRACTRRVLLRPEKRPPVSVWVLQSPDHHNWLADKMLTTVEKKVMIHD

For `COc1ccccc1N1CCN(CC[C@H]2CCCN2S(=O)(=O)c2ccccc2F)CC1`, the values for the Kb in assay [1], in assay [3] and in assay [4] were 0.0016 µM, over 10 µM and over 10 µM, respectively. In addition, the result in assay [2] was Active.
Broadly, the Ki is the equilibrium dissociation constant of an inhibitor or competing ligand from its target. For `[11CH3]N1C(=O)C2(CCCCN3CCc4sccc4C3)CCCc3cccc1c32` (configuration not stated), the Ki in assay [5] stood at 0.0097 µM.
For the compound `COc1ccccc1N1CCN(CC[C@H]2CCCN2S(=O)(=O)c2ccc(F)cc2)CC1`, the Kb was 0.0048 µM in assay [1], over 10 µM in assay [3] and over 10 µM in assay [4]. For the same compound, the result in assay [2] was Active.
For the compound `CC1CCN(CC[C@H]2CCCN2S(=O)(=O)c2ccc(F)cc2)CC1`, the Kb in assay [1] is 0.014 µM; in assay [3], over 10 µM; in assay [4], over 10 µM. For the same compound, in assay [2], the outcome was inactive.
Regarding `CC1CCN(CC[C@H]2CCCN2S(=O)(=O)c2ccccc2F)CC1`, the Kb is 0.0084 µM in assay [1], over 10 µM in assay [3] and over 10 µM in assay [4]. Besides, the outcome in assay [2] was inactive.
